*1 amine or outer side, *2 acyl side, *3 side chain or, on linkers, in order; H or OH if unused. Where a SMILES comes first, the peptide text is derived from it. Bridges are numbered along the chain shown (N, C = ends). [ ]: non-standard residue; d: D form. The star is where a group is joined. oXylylene = c1ccc(C[*:2])c(C[*:1])c1; Pent4ynoyl = C#CCCC(=O)*
What was measured:
[1] = tested on: HeLa cells stably expressing GFP-LC3; assay: GFP-LC3 puncta assay of autophagic flux, with and without bafilomycin A1; assay type: cell-based
How it was run: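 HeLa cells stably expressing GFP-LC3 were given peptide for 2 h in serum-free Opti-MEM acidified with 0.15% (v/v) 6 N HCl, with or without bafilomycin A1. Cells were fixed in 2% PFA in PBS and GFP-LC3 puncta per cell were counted by fluorescence microscopy, with ≥100 cells per sample. Triplicate samples, mean ± SEM, t test versus DMSO; ≥3 independent experiments.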

[2] = Solubility as observed by the authors; assay type: physicochemical
HeLa-Htt103Q cells = assay: Htt103Q aggregate assay, cellular model of Huntington's disease; assay type: cell-based; details: HeLa cells expressing CFP-htt103Q, 20 μM peptide, aggregates <1 μm
How it was run: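 HeLa cells expressing CFP-Htt103Q were treated with peptide, then fixed in 2% PFA in PBS. An observer blinded to condition counted CFP-positive aggregates <1 μm by fluorescence microscopy. Scores were the percentage of cells carrying small aggregates and the number of small aggregates per cell.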

solubility compared with DD5-o ([2]; medium not stated, N-terminal tag attached to DD5-o)	Compound	extent of autophagy induction relative to Tat-Beclin 1 (GFP-LC3 puncta) ([1]; 10 μM peptide, 2 h)	change in GFP-LC3 puncta upon cotreatment with Baf A1 ([1]; peptide 2 h plus bafilomycin A1)	solubility in water ([2]; judged for 2D-NMR experiments)	number of small htt103Q aggregates observed per cell (HeLa-Htt103Q cells)	percentage of cells that have small htt103Q aggregates (HeLa-Htt103Q cells)
	C#CCCC(=O)N[C@H](C(=O)N[C@@H]1CSCc2ccccc2CSC[C@H](C(=O)N[C@@H](Cc2ccccc2)C(=O)N[C@@H](Cc2c[nH]cn2)C(=O)N[C@H](C(=O)N[C@@H](Cc2c[nH]c3ccccc23)C(=O)N[C@@H](Cc2c[nH]cn2)C(N)=O)[C@@H](C)CC)NC(=O)[C@H](C)NC(=O)[C@H](CC(N)=O)NC1=O)C(C)C [DD5-o] (Pent4ynoyl-V[dC]NA[dC]FHIWH-NH2; linker 2-5 via oXylylene)	slightly less activity than Tat-Beclin 1	further increase in GFP-LC3 puncta	not soluble enough in water for 2D-NMR experiments	significant decrease	significant decrease
equally soluble as DD5-o	(HT)-VcNAcFHIWH (sidechain bridge or staple) [HT-DD5-o]					

— article PMC5473019 (Journal of the American Chemical Society, 2017)
